This assay relates to Trypanosoma cruzi. Kind of assay: Antitrypanosomal activity against Trypanosoma cruzi Tulahuen infected in mouse NIH/3T3 cells assessed as multimode parasite growth inhibition after 4 days by beta-galactosidase reporter gene assay. Type of assay: functional, organism-based. Conditions: NIH3T3, 96 h. Summed up:
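Recombinant Tulahuen T. cruzi stably expressing a beta-galactosidase reporter, cocultured with mouse NIH/3T3 fibroblast host cells. Compounds added to host cells before infection with parasites; growth inhibition read by reporter; IC50 in nM.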
For orientation: Reporter assays use an easily measured gene product as a stand-in for the process of interest.
As usually defined, the IC50 is the concentration needed to halve the response being measured. As for `CC(C)N1C[C@H](C)[C@@H](CN(C)Cc2ccc(Oc3ccccc3)cc2)Oc2c(NC(=O)C3CCN(C)CC3)cccc2C1=O`, the half-inhibitory concentration (IC50) amounted to 1200 nM.

For `CC(C)N1C[C@H](C)[C@@H](CN(C)Cc2ccccc2)Oc2c(NC(=O)c3ccncc3)cccc2C1=O`, the half-inhibitory concentration (IC50) is less than 1 nM.

Consider `C[C@H]1CN([C@@H](C)CO)C(=O)c2cccc(NC(=O)c3ccncc3)c2O[C@@H]1CN(C)Cc1cccc(C(F)(F)F)c1`, for which the half-inhibitory concentration (IC50) is 1 nM.

For `COc1ccc(CN(C)C[C@H]2Oc3c(NC(=O)c4ccncc4)cccc3C(=O)N([C@@H](C)CO)C[C@@H]2C)cc1`, the IC50 was 127 nM.

As to `CC(C)N1C[C@H](C)[C@@H](CN(C)Cc2ccc(Oc3ccccc3)cc2)Oc2c(NC(=O)c3cccnc3)cccc2C1=O`, the IC50 turned out to be 45 nM.

Consider `CC(C)N1C[C@H](C)[C@@H](CN(C)Cc2ccc(Oc3ccccc3)cc2)Oc2c(NC(=O)C3CCNCC3)cccc2C1=O`, for which the 50% inhibitory concentration (IC50) was 1000 nM.

For the molecule `CC(C)N1C[C@H](C)[C@@H](CN(C)Cc2cccc(Cl)c2)Oc2c(NC(=O)c3ccncc3)cccc2C1=O`, the IC50 was 2 nM.

As to `C[C@H]1CN([C@@H](C)CO)C(=O)c2cccc(NC(=O)c3ccncc3)c2O[C@@H]1CN(C)Cc1ccc(Cl)c(F)c1`, the half-inhibitory concentration (IC50) amounted to 1 nM.

For the molecule `C[C@H]1CN([C@@H](C)CO)C(=O)c2cccc(NC(=O)c3ccncc3)c2O[C@@H]1CN(C)Cc1ccc(-c2ccccc2)cc1`, the concentration for half-maximal inhibition (IC50) turned out to be 10 nM.

In the case of `C[C@H]1CN([C@@H](C)CO)C(=O)c2cccc(NC(=O)c3ccncc3)c2O[C@@H]1CN(C)Cc1ccc(Cl)cc1Cl`, the half-inhibitory concentration (IC50) is 27 nM.

Turning to `Cc1cccc(CN(C)C[C@H]2Oc3c(NC(=O)c4ccncc4)cccc3C(=O)N([C@@H](C)CO)C[C@@H]2C)c1`, the concentration for half-maximal inhibition (IC50) came to 1 nM.

`C[C@H]1CN([C@@H](C)CO)C(=O)c2cccc(NC(=O)c3ccncc3)c2O[C@@H]1CN(C)Cc1cccc(Cl)c1Cl`: the concentration for half-maximal inhibition (IC50) was found to be 25 nM.

In the case of `C[C@H]1CN([C@@H](C)CO)C(=O)c2cccc(NC(=O)c3ccncc3)c2O[C@@H]1CN(C)Cc1cccc(Cl)c1`, the 50% inhibitory concentration (IC50) amounted to 15 nM.

Turning to `C[C@H]1CN([C@@H](C)CO)C(=O)c2cccc(NC(=O)c3ccncc3)c2O[C@@H]1CN(C)Cc1ccc(F)c(F)c1`, the IC50 was found to be 50 nM.

Consider `C[C@H]1CN([C@@H](C)CO)C(=O)c2cccc(NC(=O)c3ccncc3)c2O[C@@H]1CN(C)Cc1cc(Cl)cc(Cl)c1`, for which the IC50 was found to be 10 nM.

For `COc1cccc(CN(C)C[C@H]2Oc3c(NC(=O)c4ccncc4)cccc3C(=O)N([C@@H](C)CO)C[C@@H]2C)c1`, the IC50 was determined as 57 nM.

On to `Cc1ccc(CN(C)C[C@H]2Oc3c(NC(=O)c4ccncc4)cccc3C(=O)N([C@@H](C)CO)C[C@@H]2C)cc1`, for which the IC50 is 14 nM.

Turning to `C[C@H]1CN([C@@H](C)CO)C(=O)c2cccc(NC(=O)c3ccncc3)c2O[C@@H]1CN(C)Cc1ccccc1C(F)(F)F`, the half-inhibitory concentration (IC50) stood at 34 nM.

Turning to `CC(C)N1C[C@H](C)[C@@H](CN(C)Cc2ccc(Oc3ccccc3)cc2)Oc2c(NC(=O)c3ccccc3)cccc2C1=O`, the IC50 worked out at 500 nM.

`C[C@H]1CN([C@@H](C)CO)C(=O)c2cccc(NC(=O)c3ccncc3)c2O[C@@H]1CN(C)Cc1ccc(Cl)cc1`: the half-maximal inhibitory concentration (IC50) was found to be 1 nM.

For the molecule `C[C@H]1CN([C@@H](C)CO)C(=O)c2cccc(NC(=O)c3ccncc3)c2O[C@@H]1CN(C)Cc1cc(Cl)ccc1Cl`, the concentration for half-maximal inhibition (IC50) is 57 nM.

Consider `Cc1ccccc1CN(C)C[C@H]1Oc2c(NC(=O)c3ccncc3)cccc2C(=O)N([C@@H](C)CO)C[C@@H]1C`, for which the IC50 stood at 56 nM.

As to `COc1ccccc1CN(C)C[C@H]1Oc2c(NC(=O)c3ccncc3)cccc2C(=O)N([C@@H](C)CO)C[C@@H]1C`, the IC50 turned out to be 78 nM.

As to `C[C@H]1CN([C@@H](C)CO)C(=O)c2cccc(NC(=O)c3ccncc3)c2O[C@@H]1CN(C)Cc1ccccc1Cl`, the IC50 stood at 165 nM.

In the case of `CC(C)N1C[C@H](C)[C@@H](CN(C)Cc2ccc(Oc3ccccc3)cc2)Oc2c(NC(=O)c3ccccn3)cccc2C1=O`, the half-inhibitory concentration (IC50) amounted to 344 nM.

Consider `CC(C)N1C[C@H](C)[C@@H](CN(C)Cc2ccccc2Cl)Oc2c(NC(=O)c3ccncc3)cccc2C1=O`, for which the IC50 came to 45 nM.
